According to the array DNA melting data of Ke et al. (doi:10.1101/2024.01.08.574731):

Legend:
[1] = melting temperature; fluorescence melt of hairpins on a sequencing array, two-state fit, raised by 9.35 °C to match UV melts; settings: sodium 0.088 M
Procedure, shortened: (§1)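 Library hairpins on a sequenced MiSeq flow cell carried annealed Cy3 and quencher oligos, and their Cy3 fluorescence was imaged in 50 mM Na-HEPES pH 8.0 with 25 mM NaCl, in 2.5 °C steps up to 60 °C. Signals were normalised to Cy3 before quenching and to control constructs. Melting temperature and folding enthalpy were obtained from bootstrapped two-state fits, combined by inverse-variance weighting across four replicates, and the fitted temperatures were then raised by 9.35 °C to match UV melts.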

[2] = folding enthalpy; higher = less favourable; fluorescence melt of hairpins on a sequencing array, two-state fit; settings: sodium 0.088 M
Procedure, shortened: as §1

Row | Sequence | Tm [1] [°C] | folding enthalpy [2] [kcal/mol]
1 | GATCCTCGGGAGGATC ((((((....)))))) | 56.1 | -37.7
2 | GAGATCGAAAGATCTC ((((((....)))))) | 63.2 | -38.2
3 | GTCCACGAAAGTGTGGAC ((((((....)))..))) | 55.8 | -27.1
4 | CAGTGGAAACACTG (((((....))))) | 51.7 | -23
5 | GATCTAAATTTAGATC ((((((....)))))) | 44.3 | -32.3
6 | GTATACCGAAAGGTTTAC (((.(((....))).))) | 43.3 | -27.5
7 | GGAGGCGAAAGCCCCTCC ((((((....)))..))) | 59.1 | -12.6
8 | GCAACCGAAAGGTGGTGC ((((((....)))..))) | 48.6 | -20.8
9 | GGTCGCGGAAACGTGGCC ((.(.((....)).).)) | 53.5 | -48.9
10 | GATCTGTGATCAGATC ((((((....)))))) | 49.2 | -34
11 | GAGAGGGGAAACCCCCTC (((.(((....))).))) | 47.9 | -14.9
12 | GCTAATGGAAACGTTAGC (((((.(....).))))) | 43.9 | -29.7
13 | GCCCTCGGAAACGAAGGC (((.(((....))).))) | 46.6 | -34.1
14 | GACGTTGGAAACAATGTC (((.(((....))).))) | 48.4 | -37.3
15 | CGGGCGGAAACGCCCCG ((((((....))).))) | 59.6 | -8.53
16 | GTTAGAGGAAACTCTAAC (((((((....))))))) | 51.6 | -39.7
17 | TTGTGGAAACACAA (((((....))))) | 40.4 | -19.7
18 | GCTTCGCGAAAGCTTAGC (((..((....))..))) | 50.2 | -15.2
19 | GGTAGAGGAAACCCTACC (((((.(....).))))) | 38.2 | -33.4

Row | Sequence | Tm [1] [°C] | folding enthalpy [2] [kcal/mol]
20 | GATCAGGTATCTGATC ((((((....)))))) | 57.5 | -40.8
21 | GCTGGTACGAAAGTAAGC (((..(((....)))))) | 34.2 | -16.2
22 | GATCTTGATTAAGATC ((((((....)))))) | 41.8 | -26.6
23 | GATTCGCGAAAGCGCATC (((.(((....))).))) | 42.7 | -21.5
24 | GCGGGAGCCCGC ((((....)))) | 56 | -20
25 | GATCACGAGGTGATC ((((((...)))))) | 57.8 | -33.7
26 | GCTGCGCGAAAGCGAGC (((.(((....)))))) | 60.4 | -14.3
27 | GATCATGTGAATGATC ((((((....)))))) | 54.6 | -39.3
28 | GGAACCGGAAACGATTCC ((((.((....)).)))) | 42.8 | -31.3
29 | GTGGATGGAAACATCCGC (.(((((....))))).) | 56.1 | -28
30 | GGTTACGAAAGTAGAACC ((((((....)))..))) | 37.8 | -18.2
31 | GATCCATCGTTGGATC ((((((....)))))) | 51.7 | -43.1
32 | GTGAAGCGAAAGCTCCAC (((.(((....))).))) | 50 | -24
33 | GCATCTGAAAAGATGC ((((((....)))))) | 64.7 | -32.6
34 | GACATACGAAAGTAAGTC (((.(((....))).))) | 42.7 | -29.7
35 | GGCAGGCCGAAAGGCGCC (((..(((....)))))) | 59.6 | -21.3
36 | GATCGACCGTCGATC ((((((...)))))) | 49 | -36
37 | GCTGCGGGAAACCACAGC ((((.((....)).)))) | 52.7 | -37.5
38 | GTAATGGGAAACCATTGC (.(((((....))))).) | 43.3 | -26.4
